pIC50: −log10 of the molar value. One block for each compound: values may come before it. Active and inactive are the calls of the source. The calls are words filed in the database; no cut-off is given here.
What was measured:
HL-60 [1] = experiment: Induction of differentiation of human HL60 cells assessed as morphological changes at 3 uM after 7 days; assay type: functional, cell-based
Method in brief: (§1)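 HL-60 cells were treated with compound, with 0.1% DMSO as vehicle control. Differentiation was judged by Wright-Giemsa morphology and NBT reduction, each scored semi-quantitatively from − through ± to +++.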

HL-60 [2] = experiment: Cytotoxicity against human HL60 cells assessed as reduction in cell viability at >3 uM; assay type: functional, cell-based
HL-60 [3] = experiment: Induction of apoptosis in human HL60 cells at 10 uM after 7 days; assay type: functional
Method in brief: (§2)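 Apoptosis in compound-treated HL-60 cells was scored semi-quantitatively (− to +++), alongside the differentiation read-outs, against a 0.1% DMSO vehicle control.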

HL-60 [4] = experiment: Cytotoxicity against human HL60 cells assessed as reduction in cell viability at 3 uM; assay type: functional, cell-based
HL-60 [5] = experiment: Induction of differentiation of human HL60 cells assessed as increase in CEBPE mRNA expression at by QT-PCR analysis; assay type: functional, cell-based
Method in brief: (§3)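 HL-60 cells were treated with compound over a time course. CEBPA or CEBPE mRNA levels were measured and expressed as fold increase relative to the DMSO vehicle.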

HL-60 [6] = experiment: Induction of differentiation of human HL60 cells assessed as morphological changes at 10 uM after 7 days by NBT reduction assay; assay type: functional
Method in brief: (§4)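 HL-60 cells were screened for differentiation by Wright-Giemsa morphology and NBT reduction, and apoptosis was scored alongside. Controls were 0.1% DMSO as vehicle and ATRA at 1 μM as positive. Each result was graded on a semiquantitative scale (−, ±, + to +++).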

HL-60 [7] = experiment: Induction of differentiation of human HL60 cells assessed as morphological changes at 10 uM after 7 days by Wright-Giemsa staining based assay; assay type: functional; method in brief: as §4
HL-60 [8] = experiment: Induction of differentiation of human HL60 cells assessed as increase in CEBPA mRNA expression at by QT-PCR analysis; assay type: functional, cell-based
Method in brief: (§5)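 HL-60 cells were treated and CEBPA and CEBPE mRNA levels were measured by quantitative RT-PCR. Results are expressed as fold increase relative to DMSO-treated cells.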

HL-60 [9] = experiment: Induction of differentiation of human HL60 cells assessed as increase in CD11b positive cells after 7 days by flow cytometric analysis relative to control; assay type: functional, cell-based
Method in brief: (§6)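 HL-60 cells were exposed to compound for 7 days, then stained with APC-conjugated anti-human/mouse CD11b antibody, with rat IgG2b as isotype control. CD11b-positive cells were measured by flow cytometry and reported as percent increase relative to the DMSO vehicle.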

HL-60 [10] = experiment: Induction of differentiation of human HL60 cells assessed as morphological changes at 10 uM after 7 days; assay type: functional; method in brief: as §4
HL-60 [11] = experiment: Induction of differentiation of human HL60 cells assessed as increase in CD11b positive cells at 10 uM after 7 days by flow cytometric analysis (reference value: 3.94%); assay type: functional
HL-60 [12] = experiment: Induction of differentiation of human HL60 cells assessed as increase in CEBPE mRNA expression at 10 uM by QT-PCR analysis; assay type: functional; method in brief: as §5
HL-60 [13] = experiment: Induction of differentiation of human HL60 cells assessed as increase in CEBPA mRNA expression at 10 uM by QT-PCR analysis; assay type: functional; method in brief: as §5
L1210 = experiment: Cytotoxicity against mouse L1210 cells assessed as reduction in cell viability after 48 hrs by trypan blue staining-based hemocytometric analysis; assay type: functional; conditions: L1210, 48 h
Tubulin = Tubulin (Bos taurus, UniProt Q6B856+Q862L2+Q862F3); experiment: Inhibition of bovine brain tubulin polymerization
HL-60 [14] = experiment: Induction of differentiation of human HL60 cells assessed as morphological changes at 1 uM after 7 days; assay type: functional, cell-based; method in brief: as §1
HL-60 [15] = experiment: Cytotoxicity against human HL60 cells assessed as reduction in cell viability at 1 uM; assay type: functional, cell-based
HL-60 [16] = experiment: Induction of differentiation of human HL60 cells assessed as increase in CD11b positive cells at 7 uM after 7 days by flow cytometric analysis (reference value: 3.94%); assay type: functional
HL-60 [17] = experiment: Induction of differentiation of human HL60 cells assessed as morphological changes at 3 uM after 7 days by Wright-Giemsa staining based assay; assay type: functional; method in brief: as §4
HL-60 [18] = experiment: Induction of differentiation of human HL60 cells assessed as morphological changes at 3 uM after 7 days by NBT reduction assay; assay type: functional; method in brief: as §4
HL-60 [19] = experiment: Induction of differentiation of human HL60 cells assessed as increase in CEBPE mRNA expression at 7 uM by QT-PCR analysis; assay type: functional; method in brief: as §5
HL-60 [20] = experiment: Induction of apoptosis in human HL60 cells at 3 uM after 7 days; assay type: functional; method in brief: as §4
HL-60 [21] = experiment: Induction of differentiation of human HL60 cells assessed as increase in CEBPA mRNA expression at 7 uM by QT-PCR analysis; assay type: functional; method in brief: as §5
HL-60 [22] = experiment: Induction of differentiation of human HL60 cells assessed as morphological changes at 1 uM after 7 days by Wright-Giemsa staining based assay; assay type: functional
Method in brief: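 Compound-treated HL-60 cells were stained with Wright-Giemsa and examined for granulocytic morphology. Scoring was semi-quantitative (− to +++) against a 0.1% DMSO vehicle control.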

HL-60 [23] = experiment: Induction of differentiation of human HL60 cells assessed as increase in CD11b positive cells at 1 uM after 7 days by flow cytometric analysis (reference value: 3.94%); assay type: functional; method in brief: as §6
HL-60 [24] = experiment: Induction of differentiation of human HL60 cells assessed as morphological changes at 1 uM after 7 days by NBT reduction assay; assay type: functional
Method in brief: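 In compound-treated HL-60 cells, differentiation was read as NBT reduction. Scoring was semi-quantitative (−, ±, + to +++) against a 0.1% DMSO vehicle control.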

HL-60 [25] = experiment: Induction of differentiation of human HL60 cells assessed as increase in CEBPA mRNA expression at 1 uM by QT-PCR analysis; assay type: functional; method in brief: as §3
HL-60 [26] = experiment: Induction of apoptosis in human HL60 cells at 1 uM after 7 days; assay type: functional; method in brief: as §2
HL-60 [27] = experiment: Induction of differentiation of human HL60 cells assessed as increase in CD11b positive cells at 5 uM after 7 days by flow cytometric analysis (reference value: 3.94%); assay type: functional
HL-60 [28] = experiment: Induction of differentiation of human HL60 cells assessed as increase in CEBPA mRNA expression at 3 uM by QT-PCR analysis; assay type: functional; method in brief: as §5
HL-60 [29] = experiment: Induction of differentiation of human HL60 cells assessed as increase in CD11b positive cells at 3 uM after 7 days by flow cytometric analysis (reference value: 3.94%); assay type: functional
HL-60 [30] = experiment: Induction of differentiation of human HL60 cells assessed as increase in CEBPE mRNA expression at 3 uM by QT-PCR analysis; assay type: functional; method in brief: as §5

Structure (SMILES): O=c1c2sccc2nc(/C=C/c2ccc([N+](=O)[O-])o2)n1-c1ccc(Cl)cc1
Activity (HL-60 [1]): inactive | Activity (HL-60 [2]): Active | Activity (HL-60 [3]): 5 - 30% | Activity (HL-60 [4]): Active

Structure (SMILES): Cc1cc(C#Cc2ccc(C(C)(C)C)cc2)ccc1-n1c(/C=C/c2ccc([N+](=O)[O-])o2)nc2ccccc2c1=O
Activity (HL-60 [5]): inactive | Activity (HL-60 [6]): 5 - 30% | Activity (HL-60 [7]): 5 - 30% | Activity (HL-60 [8]): inactive | Activity (HL-60 [9]): inactive | Activity (HL-60 [10]): 5 - 30% | Activity (HL-60 [3]): 5 - 30%

Structure (SMILES): COc1cc(/C=C/c2nc3ccccc3c(=O)n2-c2c(Cl)cccc2Cl)ccc1O
Activity (HL-60 [3]): 5 - 30%

Structure (SMILES): C#Cc1ccc(-n2c(/C=C/c3ccc(O)cc3)nc3ccccc3c2=O)cc1
Activity (HL-60 [6]): 5 - 30% | Activity (HL-60 [7]): 5 - 30% | Activity (HL-60 [10]): 5 - 30% | Activity (HL-60 [3]): 5 - 30%

Structure (SMILES): O=c1c2ccccc2nc(/C=C/c2ccc([N+](=O)[O-])o2)n1-c1ccccc1F
Activity (HL-60 [6]): 30 - 60% | Activity (HL-60 [7]): 30 - 60% | Activity (HL-60 [8]; TDE = time-dependent effect): Tde | Activity (HL-60 [11]): 59% | fold change (FC) (HL-60 [12]): 6 | fold change (FC) (HL-60 [13]): 1.8 | Activity (HL-60 [3]): >60%

Structure (SMILES): O=C(O)c1cccc(-n2c(/C=C/c3ccc([N+](=O)[O-])o3)nc3ccccc3c2=O)c1
Activity (HL-60 [6]): 5 - 30% | Activity (HL-60 [7]): 5 - 30%

Structure (SMILES): Cc1cc(-n2c(/C=C/c3ccccc3)nc3ccc(Cl)cc3c2=O)n(-c2ccccc2)n1
pIC50 (L1210): 4.82

Structure (SMILES): O=c1[nH]c(/C=C/c2ccc([N+](=O)[O-])o2)nc2ccsc12
Activity (HL-60 [6]): 5 - 30% | Activity (HL-60 [8]): Active | Activity (HL-60 [1]): inactive | Activity (HL-60 [9]): inactive | Activity (HL-60 [2]): Active | Activity (HL-60 [3]): 5 - 30% | Activity (HL-60 [4]): Active

Structure (SMILES): O=c1c2sccc2nc(/C=C/c2ccc([N+](=O)[O-])o2)n1-c1cccc(Cl)c1
Activity (HL-60 [1]): inactive | Activity (HL-60 [2]): Active | Activity (HL-60 [3]): 5 - 30% | Activity (HL-60 [4]): Active

Structure (SMILES): Cc1ccc(-n2c(/C=C/c3ccc([N+](=O)[O-])o3)nc3ccsc3c2=O)cc1
Activity (HL-60 [2]): Active | Activity (HL-60 [3]): 5 - 30%

IC50 (Tubulin): 2.5 µM
Structure (SMILES): Oc1nc(/C=C/c2ccccc2)nc2ccc(Cl)cc12

Structure (SMILES): O=c1c2sccc2nc(/C=C/c2ccc([N+](=O)[O-])o2)n1-c1ccccc1Cl
Activity (HL-60 [6]): 5 - 30% | Activity (HL-60 [8]): Active | Activity (HL-60 [14]): inactive | Activity (HL-60 [9]): inactive | Activity (HL-60 [2]): Active | Activity (HL-60 [3]): 5 - 30% | Activity (HL-60 [15]): Active

Structure (SMILES): COc1ccccc1-n1c(/C=C/c2ccc(O)c(O)c2)nc2ccccc2c1=O
Activity (HL-60 [6]): 5 - 30% | Activity (HL-60 [7]): 5 - 30% | Activity (HL-60 [8]; TDE = time-dependent effect): Tde | Activity (HL-60 [11]): 25.9 - 51.2% | fold change (FC) (HL-60 [12]): 2.1 | fold change (FC) (HL-60 [13]): 1.5 | Activity (HL-60 [3]): 5 - 30%

Structure (SMILES): COc1ccccc1-n1c(/C=C/c2ccc([N+](=O)[O-])o2)nc2ccc(F)cc2c1=O
Activity (HL-60 [16]): 89% | Activity (HL-60 [6]): 30 - 60% | Activity (HL-60 [7]): 30 - 60% | Activity (HL-60 [8]; TDE = time-dependent effect): Tde | Activity (HL-60 [17]): 5 - 30% | Activity (HL-60 [11]): 94.2% | Activity (HL-60 [18]): 5 - 30% | Activity (HL-60 [3]): >60% | fold change (FC) (HL-60 [19]): 2.6 | Activity (HL-60 [20]): 30 - 60% | fold change (FC) (HL-60 [21]): 1.6

Structure (SMILES): CC1=C(/C=C/C(C)=C/C=C/C(C)=C/C(=O)O)C(C)(C)CCC1 [TRETINOIN]
Activity (HL-60 [22]): >60% | Activity (HL-60 [8]; TDE = time-dependent effect): Tde | Activity (HL-60 [23]): 96.4% | Activity (HL-60 [24]): >60% | fold change (FC) (HL-60 [25]): 3 | Activity (HL-60 [26]): >60%

Structure (SMILES): O=c1c2cc(F)ccc2nc(/C=C/c2ccc([N+](=O)[O-])o2)n1-c1ccccc1
Activity (HL-60 [27]): 68.6% | fold change (FC) (HL-60 [28]): 2.5 | Activity (HL-60 [29]): 42.2% | Activity (HL-60 [8]; TDE = time-dependent effect): Tde | Activity (HL-60 [17]): 30 - 60% | fold change (FC) (HL-60 [30]): 10.3 | Activity (HL-60 [18]): 30 - 60% | Activity (HL-60 [20]): 30 - 60%
